In ChEMBL document CHEMBL4765308, “N-alkylpiperidine carbamates as potential anti-Alzheimer's agents” (Eur J Med Chem, 2020):
Where a name gives a salt, the structure may show the parent alone.

Tests used:
[1] = molecular target: T1, Amine oxidase [flavin-containing] A (Homo sapiens, UniProt P21397); test: Inhibition of human recombinant microsomal MAO-A expressed in baculovirus-infected BTI-TN-5B1-4 cells assessed as inhibition of H2O2 production using p-tyramine as substrate preincubated for 15 mins followed by substrate addition by Amplex Red reagent based fluorescence analysis
T1 sequence (P21397 whole entry): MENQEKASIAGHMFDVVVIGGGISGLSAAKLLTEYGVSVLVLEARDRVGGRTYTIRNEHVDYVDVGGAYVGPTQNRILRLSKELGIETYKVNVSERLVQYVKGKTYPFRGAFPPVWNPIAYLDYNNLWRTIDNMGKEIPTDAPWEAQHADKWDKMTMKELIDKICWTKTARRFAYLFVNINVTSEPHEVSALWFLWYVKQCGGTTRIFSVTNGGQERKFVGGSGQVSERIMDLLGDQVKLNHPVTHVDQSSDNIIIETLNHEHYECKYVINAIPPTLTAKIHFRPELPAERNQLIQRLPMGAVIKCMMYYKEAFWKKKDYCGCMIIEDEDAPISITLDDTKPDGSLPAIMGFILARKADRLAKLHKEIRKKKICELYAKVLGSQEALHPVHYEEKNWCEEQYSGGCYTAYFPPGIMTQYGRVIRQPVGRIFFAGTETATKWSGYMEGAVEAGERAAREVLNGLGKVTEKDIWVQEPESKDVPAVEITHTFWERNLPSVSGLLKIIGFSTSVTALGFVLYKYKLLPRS

[2] = molecular target: T2, Amine oxidase [flavin-containing] B (Homo sapiens, UniProt P27338); test: Inhibition of human recombinant microsomal MAO-B expressed in baculovirus-infected BTI-TN-5B1-4 cells assessed as inhibition of H2O2 production using p-tyramine as substrate preincubated for 15 mins followed by substrate addition by Amplex Red reagent based fluorescence analysis
T2 sequence (P27338 whole entry): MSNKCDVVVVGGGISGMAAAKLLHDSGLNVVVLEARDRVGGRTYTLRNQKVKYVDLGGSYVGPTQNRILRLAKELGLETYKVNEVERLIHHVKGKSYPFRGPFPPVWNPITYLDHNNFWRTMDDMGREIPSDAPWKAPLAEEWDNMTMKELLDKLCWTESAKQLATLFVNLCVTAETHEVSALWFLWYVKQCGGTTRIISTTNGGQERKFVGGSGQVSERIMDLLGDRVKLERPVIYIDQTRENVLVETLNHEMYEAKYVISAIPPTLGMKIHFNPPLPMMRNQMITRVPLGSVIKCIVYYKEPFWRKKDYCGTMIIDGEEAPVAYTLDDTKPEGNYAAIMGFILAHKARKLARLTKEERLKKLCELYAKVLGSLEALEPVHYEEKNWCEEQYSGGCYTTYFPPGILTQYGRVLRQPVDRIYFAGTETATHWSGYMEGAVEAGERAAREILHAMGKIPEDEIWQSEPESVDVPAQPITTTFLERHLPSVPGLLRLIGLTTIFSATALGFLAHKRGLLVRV
How it was run: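 Recombinant human MAO-A or MAO-B (insect-cell microsomes) preincubated with compound 15 min at 37 °C in 50 mM sodium phosphate, pH 7.4, 0.05% Triton X-114. Reaction started with 1 mM p-tyramine, 250 µM Amplex Red and 2 U/mL HRP (final concentrations). Resorufin fluorescence (ex 530/em 590 nm) followed for 20 min at 37 °C, duplicates. Blank-corrected residual activity; IC50 from a four-parameter Hill fit.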

Cholinesterase = Cholinesterase (Homo sapiens, UniProt P06276); test: Inhibition of human BuchE using butyrylthiocholine iodide as substrate preincubated for 30 mins followed by substrate addition by Ellman's method
Acetylcholinesterase = Acetylcholinesterase (Homo sapiens, UniProt P22303); test: Inhibition of human AChE using acetylthiocholine iodide as substrate preincubated with enzyme for 30 mins followed by substrate addition by Ellman's method
Homo sapiens = species on record: Homo sapiens; test: Inhibition of HFIP-pretreated human amyloid beta (1 to 42) self aggregation at 10 uM incubated for 36 to 48 hrs by thioflavin-T based fluorescence method relative to control; details: time 36-48 hrs
How it was run: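 HFIP-pretreated Aβ1-42 (1.5 µM) incubated with compound (10 µM) and thioflavin-T (10 µM final) at room temperature with continuous shaking for 36–48 h. Fluorescence (ex 440/em 490 nm) read every 3 min. Percent inhibition compared with Aβ + DMSO control, run in quadruplicate. Three independent experiments, mean ± SD, one-way ANOVA with Bonferroni test.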

Acetylcholinesterase, sequence (P22303 whole entry): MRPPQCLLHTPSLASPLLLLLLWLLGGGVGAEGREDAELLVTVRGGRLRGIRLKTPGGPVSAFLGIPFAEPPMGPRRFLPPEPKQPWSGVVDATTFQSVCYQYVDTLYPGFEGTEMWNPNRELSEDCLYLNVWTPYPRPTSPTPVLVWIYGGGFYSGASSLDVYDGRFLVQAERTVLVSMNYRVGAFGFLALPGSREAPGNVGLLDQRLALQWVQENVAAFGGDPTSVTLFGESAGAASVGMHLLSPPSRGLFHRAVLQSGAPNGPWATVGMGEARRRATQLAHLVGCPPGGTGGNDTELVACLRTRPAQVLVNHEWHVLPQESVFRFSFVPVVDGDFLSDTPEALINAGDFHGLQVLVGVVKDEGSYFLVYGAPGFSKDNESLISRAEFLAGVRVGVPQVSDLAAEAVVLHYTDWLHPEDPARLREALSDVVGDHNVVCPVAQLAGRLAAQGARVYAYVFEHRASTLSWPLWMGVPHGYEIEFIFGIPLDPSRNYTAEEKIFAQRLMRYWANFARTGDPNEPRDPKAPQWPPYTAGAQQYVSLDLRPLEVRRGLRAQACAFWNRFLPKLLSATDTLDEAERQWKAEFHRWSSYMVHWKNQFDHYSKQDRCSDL
Cholinesterase, sequence (P06276 whole entry): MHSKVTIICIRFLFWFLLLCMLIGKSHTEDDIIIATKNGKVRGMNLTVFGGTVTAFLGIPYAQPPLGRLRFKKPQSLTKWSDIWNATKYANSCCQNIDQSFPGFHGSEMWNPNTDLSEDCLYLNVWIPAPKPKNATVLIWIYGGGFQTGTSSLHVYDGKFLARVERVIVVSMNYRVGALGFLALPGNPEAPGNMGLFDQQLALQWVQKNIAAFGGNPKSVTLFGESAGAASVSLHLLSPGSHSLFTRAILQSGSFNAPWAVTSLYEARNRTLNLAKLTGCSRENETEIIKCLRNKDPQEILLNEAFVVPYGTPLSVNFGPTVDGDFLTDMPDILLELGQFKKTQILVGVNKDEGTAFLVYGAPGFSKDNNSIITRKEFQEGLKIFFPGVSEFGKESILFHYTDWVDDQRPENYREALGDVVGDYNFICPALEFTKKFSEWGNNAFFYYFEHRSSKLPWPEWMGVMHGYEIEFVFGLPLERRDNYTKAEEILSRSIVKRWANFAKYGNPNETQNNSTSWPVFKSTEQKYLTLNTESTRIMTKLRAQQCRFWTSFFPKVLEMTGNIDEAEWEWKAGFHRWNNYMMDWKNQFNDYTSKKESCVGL

Structure (SMILES)	IC50 [1]	IC50 [2]	IC50 (Cholinesterase)	IC50 (Acetylcholinesterase)	inhibition (Homo sapiens)
CC(C)c1ccc(NC(=O)OCC2CCN(C3Cc4ccccc4C3)CC2)cc1	> 100 µM	> 100 µM	> 100 µM	4.08 µM	–
O=C(Nc1ccccc1)OC1CCCN(Cc2ccccc2)C1 (stereo not drawn)	> 100 µM	33.3 µM	0.46 µM	> 100 µM	–
OC1CCN(Cc2ccccc2)CC1	> 100 µM	> 100 µM	> 100 µM	> 100 µM	–
C#CCN1CCC(COC(=O)Nc2ccccc2)CC1	> 100 µM	10.3 µM	14.4 µM	> 100 µM	–
OC1CCN(C2Cc3ccccc3C2)CC1	> 100 µM	> 100 µM	> 100 µM	> 100 µM	–
OC1CCCN(C2Cc3ccccc3C2)C1 (stereo not drawn)	> 100 µM	> 100 µM	> 100 µM	> 100 µM	–
O=C(Nc1ccccc1)OC1CCN(C2Cc3ccccc3C2)CC1	> 100 µM	> 100 µM	18.1 µM	19.2 µM	–
CCN(C)C(=O)OCC1CCCN(C2Cc3ccccc3C2)C1 (stereo not drawn)	> 100 µM	> 100 µM	9.39 µM	> 100 µM	–
C#CCN1CCCC(OC(=O)Nc2ccccc2)C1 (stereo not drawn)	> 100 µM	> 100 µM	84.5 µM	> 100 µM	–
C#CCN1CCCC(O)C1 (stereo not drawn)	> 100 µM	> 100 µM	> 100 µM	> 100 µM	–
OC1CCCN(Cc2ccccc2)C1 (stereo not drawn)	> 100 µM	> 100 µM	> 100 µM	> 100 µM	–
OCC1CCCN(C2Cc3ccccc3C2)C1 (stereo not drawn)	> 100 µM	> 100 µM	> 100 µM	> 100 µM	–
Oc1ccc(/C=C/c2cc(O)cc(O)c2)cc1	–	–	–	–	86.6%
CC(C)c1ccc(NC(=O)OCC2CCCN(Cc3ccccc3)C2)cc1 (stereo not drawn)	> 100 µM	> 100 µM	0.118 µM	15.1 µM	–
C#CCN1CCCC(CO)C1 (stereo not drawn)	> 100 µM	> 100 µM	> 100 µM	> 100 µM	–
CC(C)c1ccc(NC(=O)OC2CCCN(Cc3ccccc3)C2)cc1 (stereo not drawn)	> 100 µM	29.3 µM	3.25 µM	> 100 µM	–
CCN(C)C(=O)Oc1cccc([C@H](C)N(C)C)c1 [RIVASTIGMINE TARTRATE]	–	> 100 µM	–	–	< 20%
O=C(Nc1ccccc1)OCC1CCCN(C2Cc3ccccc3C2)C1 (stereo not drawn)	> 100 µM	> 100 µM	0.18 µM	> 100 µM	–
CC(C)c1ccc(NC(=O)OCC2CCCN(C3Cc4ccccc4C3)C2)cc1 (stereo not drawn)	> 100 µM	> 100 µM	0.442 µM	18.7 µM	–
O=C(Nc1ccccc1)OC1CCN(Cc2ccccc2)CC1	> 100 µM	> 100 µM	6.55 µM	> 100 µM	–
CCN(C)C(=O)OCC1CCN(C2Cc3ccccc3C2)CC1	> 100 µM	> 100 µM	4.46 µM	> 100 µM	–
C#CCN1CCC(COC(=O)Nc2ccc(C(C)C)cc2)CC1	> 100 µM	0.316 µM	24.3 µM	> 100 µM	–
CCN(C)C(=O)OCC1CCCN(Cc2ccccc2)C1 (stereo not drawn)	> 100 µM	> 100 µM	7.23 µM	96.6 µM	–
C#CCN[C@@H]1CCc2ccccc21 [RASAGILINE MESYLATE]	–	–	> 100 µM	> 100 µM	< 20%

Structure (SMILES)	IC50 [1]	IC50 [2]	IC50 (Cholinesterase)	IC50 (Acetylcholinesterase)	inhibition (Homo sapiens)
CC(C)c1ccc(NC(=O)OC2CCN(Cc3ccccc3)CC2)cc1	> 100 µM	> 100 µM	1.74 µM	> 100 µM	–
CCN(C)C(=O)OC1CCN(Cc2ccccc2)CC1	> 100 µM	> 100 µM	> 100 µM	> 100 µM	–
C#CCN1CCCC(COC(=O)Nc2ccc(C(C)C)cc2)C1 (stereo not drawn)	> 100 µM	2.86 µM	17.8 µM	> 100 µM	–
CCN(C)C(=O)OC1CCN(C2Cc3ccccc3C2)CC1	> 100 µM	> 100 µM	40.8 µM	> 100 µM	–
C#CCN1CCC(OC(=O)N(C)CC)CC1	> 100 µM	> 100 µM	11.4 µM	> 100 µM	–
C#CCN1CCC(OC(=O)Nc2ccccc2)CC1	> 100 µM	> 100 µM	19.1 µM	> 100 µM	–
COc1cc2c(cc1OC)C(=O)C(CC1CCN(Cc3ccccc3)CC1)C2 (stereo not drawn)	–	–	–	–	< 20%
CCN(C)C(=O)OC1CCCN(Cc2ccccc2)C1 (stereo not drawn)	> 100 µM	> 100 µM	21 µM	> 100 µM	–
OCC1CCCN(Cc2ccccc2)C1 (stereo not drawn)	> 100 µM	> 100 µM	> 100 µM	> 100 µM	–
C#CCN1CCC(O)CC1	> 100 µM	> 100 µM	> 100 µM	> 100 µM	–
C#CCN1CCC(CO)CC1	> 100 µM	> 100 µM	> 100 µM	> 100 µM	–
CCN(C)C(=O)OC1CCCN(C2Cc3ccccc3C2)C1 (stereo not drawn)	> 100 µM	> 100 µM	9.69 µM	> 100 µM	–
CC(C)c1ccc(NC(=O)OC2CCCN(C3Cc4ccccc4C3)C2)cc1 (stereo not drawn)	> 100 µM	> 100 µM	> 100 µM	7.91 µM	–
C#CCN1CCC(COC(=O)N(C)CC)CC1	> 100 µM	> 100 µM	> 100 µM	> 100 µM	–
C#CCN1CCCC(COC(=O)N(C)CC)C1 (stereo not drawn)	> 100 µM	> 100 µM	> 100 µM	> 100 µM	–
CC(C)c1ccc(NC(=O)OC2CCN(C3Cc4ccccc4C3)CC2)cc1	> 100 µM	> 100 µM	> 100 µM	2.31 µM	–
C#CCN1CCCC(COC(=O)Nc2ccccc2)C1 (stereo not drawn)	> 100 µM	> 100 µM	29.6 µM	> 100 µM	–
CCN(C)C(=O)OCC1CCN(Cc2ccccc2)CC1	> 100 µM	> 100 µM	46 µM	72 µM	–
C#CCN1CCCC(OC(=O)N(C)CC)C1 (stereo not drawn)	> 100 µM	> 100 µM	> 100 µM	> 100 µM	–
OCC1CCN(C2Cc3ccccc3C2)CC1	> 100 µM	> 100 µM	> 100 µM	> 100 µM	–
O=C(Nc1ccccc1)OCC1CCCN(Cc2ccccc2)C1 (stereo not drawn)	> 100 µM	39.5 µM	0.52 µM	67.1 µM	–
O=C(Nc1ccccc1)OCC1CCN(C2Cc3ccccc3C2)CC1	> 100 µM	> 100 µM	1.43 µM	> 100 µM	–
OCC1CCN(Cc2ccccc2)CC1	> 100 µM	> 100 µM	> 100 µM	> 100 µM	–
C#CCN1CCCC(OC(=O)Nc2ccc(C(C)C)cc2)C1 (stereo not drawn)	> 100 µM	71.8 µM	> 100 µM	> 100 µM	–
